Experimental data collected from several papers.
Protocols differ between the studies behind these lines.
Target: Mitogen-activated protein kinase kinase kinase kinase 4 (MAP4K4, Homo sapiens, UniProt O95819)

The activity vs control of Cc1ccc(C(=O)NCc2ccsc2)cc1C#Cc1cn(C(C)C)c2ncnc(N)c12 is reported as 146% (enzyme activity; inhibitor; 1 µM).
CN(C(=O)c1ccccc1)c1cc(N(C)c2ccc3c(c2)CCc2ccc(C(=O)NCCN4CCOCC4)cc2C3=O)ccc1F gave a remaining binding of 100% (cell-free assay; competition with immobilised ligand; 1 µM).
CC/C(=N\NC(=O)NCc1cccc(O)c1)c1ccc(O)c(C)c1O gave an inhibition of 3.8% (enzyme activity; inhibitor; 0.1 µM).
For CCCCN(CCCC)C(=O)CN1C[C@H](c2cc(OC)c3c(c2)OCO3)[C@@H](C(=O)O)[C@@H]1CC(C)(C)CCC, the remaining binding was 100% (cell-free assay; competition with immobilised ligand; 1 µM).
With COc1cc(Cl)c(C(=O)N[C@@H](CN[C@H]2CC[C@@H](N)CC2)Cc2ccc(C#N)cc2)cc1-c1ccc(CN[C@H](C)c2ccc(C)cc2)o1 the remaining activity was 96% (enzyme activity; inhibitor; 1 µM).
Nc1ncnc2occ(-c3ccc(NC(=O)Nc4cc(C(F)(F)F)ccc4F)cc3)c12 has a remaining signal of 0% (cell-free assay; inhibitor; 20 µM).
Oc1cccc(-c2nc(N3CCOCC3)c3oc4ncccc4c3n2)c1 has a remaining signal of 91.4% (cell-free assay; 0.5 µM).
For Cc1c(NC(=O)c2cc(C(N)=O)nc3cc(F)ccc23)c(C(F)(F)F)nn1Cc1ccc(C(C)(C)C)cc1, the remaining binding was 76% (cell-free assay; competition with immobilised ligand; 1 µM).
For COc1cc2ncnc(Nc3ccc(Oc4ccccc4)cc3C)c2cc1OC, the inhibition was 6% (enzyme activity; inhibitor; 1 µM).
Cc1ccc(Nc2nccc(N(C)c3ccc4c(C)n(C)nc4c3)n2)cc1S(N)(=O)=O has a remaining activity of 77.4% (enzyme activity; inhibitor; 0.5 µM).
The remaining binding of O=C(NC[C@@H]1[C@H]2CN(C(=O)OCc3cc(C(F)(F)F)cc(C(F)(F)F)c3)C[C@@H]12)c1ccc2[nH]nnc2c1 is reported as 100% (cell-free assay; competition with immobilised ligand; 1 µM).
With CC(C)(C)c1nc2c(s1)c1nc(N)ncc1c1ccc(NS(=O)(=O)c3c(F)cccc3F)c(F)c12 the remaining activity was 95% (enzyme activity; inhibitor; radiometric; 1 µM).
With O=C1NC(=O)c2cc(Nc3ccc(F)cc3)c(Nc3ccc(F)cc3)cc21 the remaining signal was 91.2% (cell-free assay; 0.5 µM).
O=C(Nc1cnn(-c2csc(C(=O)NC3COC3)c2)c1)Nc1c(F)cccc1Cl gave a remaining activity of 90.4% (enzyme activity; inhibitor; 5 µM).
CS(=O)(=O)CCNCc1ccc(-c2ccc3ncnc(Nc4ccc(OCc5cccc(F)c5)c(Cl)c4)c3c2)o1 gave a remaining signal of 111% (cell-free assay; 0.5 µM).
With Cc1ccc(C(=O)Nc2ccc(CN3CCN(C)CC3)c(C(F)(F)F)c2)cc1C#Cc1cnc2cccnn12 the remaining activity was 27% (enzyme activity; inhibitor; 23.5 nM).
The remaining binding of CO[C@@H](C)c1c(Nc2ccc([C@@H](N(C)C(=O)C3CCS(=O)(=O)CC3)C(F)(F)F)cc2)cnc2cc(Cl)nn12 is reported as 100% (cell-free assay; competition with immobilised ligand; 1 µM).
The remaining signal of Oc1ccc(-c2nc(-c3ccncc3)c(-c3ccc(F)cc3)[nH]2)cc1 is reported as 86.5% (cell-free assay; 0.5 µM).
